According to ChEMBL document CHEMBL3588757, “Structure-based design, synthesis and biological testing of piperazine-linked bis-epipodophyllotoxin etoposide analogs” (Bioorg Med Chem, 2015):

Key:
Assay type in all cases: functional
[1] = test system: SF-268; assay: Cytotoxicity against human SF268 cells assessed as cell growth at 50 uM by SRB assay; conditions: read-out: Activity
[2] = test system: SR; assay: Cytotoxicity against human SR cells assessed as cell growth at 0.005 uM by SRB assay; conditions: read-out: Activity
[3] = test system: HCT-116; assay: Cytotoxicity against human HCT116 cells assessed as cell growth at 50 uM by SRB assay; conditions: read-out: Activity
Outline: (§1)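 Measured in the NCI-60 human tumour cell line panel using five-dose testing. Growth was recorded at each dose for each cell line, and a GI50 was derived for each line.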

[4] = test system: TK-10; assay: Cytotoxicity against human TK10 cells assessed as cell growth at 5 uM by SRB assay; conditions: read-out: Activity
[5] = test system: NCI-H460; assay: Cytotoxicity against human NCI-H460 cells assessed as cell growth at 50 uM by SRB assay; conditions: read-out: Activity
[6] = test system: SN12C; assay: Cytotoxicity against human SN12C cells assessed as cell growth at 5 uM by SRB assay; conditions: read-out: Activity
[7] = test system: NCI-H23; assay: Cytotoxicity against human NCI-H23 cells assessed as cell growth at 5 uM by SRB assay; conditions: read-out: Activity
[8] = test system: LOX IMVI; assay: Cytotoxicity against human LOXIMVI cells by SRB assay
Outline: (§2)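 NCI-60 panel screen; 5-dose testing giving GI50 per cell line, plus a single 10 µM one-dose test. Method details not given beyond the NCI screen.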

[9] = test system: UACC-62; assay: Cytotoxicity against human UACC62 cells assessed as cell growth at 0.005 uM by SRB assay; conditions: read-out: Activity
[10] = test system: RXF 393; assay: Cytotoxicity against human RXF393 cells assessed as cell growth at 50 uM by SRB assay; conditions: read-out: Activity
[11] = test system: SK-MEL-5; assay: Cytotoxicity against human SK-MEL-5 cells assessed as cell growth at 5 uM by SRB assay; conditions: read-out: Activity
[12] = test system: U-251; assay: Cytotoxicity against human U251 cells assessed as cell growth at 0.05 uM by SRB assay; conditions: read-out: Activity
[13] = test system: MOLT-4; assay: Cytotoxicity against human MOLT4 cells assessed as cell growth at 0.005 uM by SRB assay; conditions: read-out: Activity
[14] = test system: SK-MEL-2; assay: Cytotoxicity against human SK-MEL-2 cells assessed as cell growth at 5 uM by SRB assay; conditions: read-out: Activity
[15] = test system: T47D; assay: Cytotoxicity against human T47D cells assessed as cell growth at 5 uM by SRB assay; conditions: read-out: Activity
[16] = test system: A498; assay: Cytotoxicity against human A498 cells by SRB assay
[17] = test system: MDA-MB-231; assay: Cytotoxicity against human MDA-MB-231/ATCC cells assessed as cell growth at 50 uM by SRB assay; conditions: read-out: Activity
[18] = test system: UACC-62; assay: Cytotoxicity against human UACC62 cells assessed as cell growth at 5 uM by SRB assay; conditions: read-out: Activity
[19] = test system: UO-31; assay: Cytotoxicity against human UO31 cells assessed as cell growth at 0.05 uM by SRB assay; conditions: read-out: Activity
[20] = test system: LOX IMVI; assay: Cytotoxicity against human LOXIMVI cells assessed as cell growth at 0.5 uM by SRB assay; conditions: read-out: Activity
[21] = test system: T47D; assay: Cytotoxicity against human T47D cells assessed as cell growth at 50 uM by SRB assay; conditions: read-out: Activity
[22] = test system: KM12; assay: Cytotoxicity against human KM12 cells assessed as cell growth at 50 uM by SRB assay; conditions: read-out: Activity
[23] = test system: SN12C; assay: Cytotoxicity against human SN12C cells by SRB assay; outline: as §2
[24] = test system: MDA-MB-468; assay: Cytotoxicity against human MDA-MB-468 cells assessed as cell growth at 5 uM by SRB assay; conditions: read-out: Activity
[25] = test system: KM12; assay: Cytotoxicity against human KM12 cells assessed as cell growth at 0.005 uM by SRB assay; conditions: read-out: Activity
[26] = test system: BT-549; assay: Cytotoxicity against human BT549 cells assessed as cell growth at 0.005 uM by SRB assay; conditions: read-out: Activity
[27] = test system: HOP-92; assay: Cytotoxicity against human HOP92 cells assessed as cell growth at 50 uM by SRB assay; conditions: read-out: Activity; outline: as §1
[28] = test system: SNB-75; assay: Cytotoxicity against human SNB75 cells assessed as cell growth at 0.5 uM by SRB assay; conditions: read-out: Activity
[29] = test system: MDA-MB-435; assay: Cytotoxicity against human MDA-MB-435 cells assessed as cell growth at 0.5 uM by SRB assay; conditions: read-out: Activity
[30] = test system: HOP-92; assay: Cytotoxicity against human HOP92 cells by SRB assay; outline: as §1
[31] = test system: SR; assay: Cytotoxicity against human SR cells assessed as cell growth at 0.05 uM by SRB assay; conditions: read-out: Activity
[32] = test system: HCC 2998; assay: Cytotoxicity against human HCC2998 cells assessed as cell growth at 0.05 uM by SRB assay; conditions: read-out: Activity; outline: as §1
[33] = test system: KM12; assay: Cytotoxicity against human KM12 cells assessed as cell growth at 0.05 uM by SRB assay; conditions: read-out: Activity
[34] = test system: U-251; assay: Cytotoxicity against human U251 cells assessed as cell growth at 50 uM by SRB assay; conditions: read-out: Activity
[35] = test system: PC-3; assay: Cytotoxicity against human PC3 cells assessed as cell growth at 0.5 uM by SRB assay; conditions: read-out: Activity
[36] = test system: SNB-19; assay: Cytotoxicity against human SNB19 cells assessed as cell growth at 5 uM by SRB assay; conditions: read-out: Activity
[37] = test system: MDA-MB-435; assay: Cytotoxicity against human MDA-MB-435 cells assessed as cell growth at 50 uM by SRB assay; conditions: read-out: Activity
[38] = test system: SNB-75; assay: Cytotoxicity against human SNB75 cells assessed as cell growth at 50 uM by SRB assay; conditions: read-out: Activity
[39] = test system: HCT-116; assay: Cytotoxicity against human HCT116 cells assessed as cell growth at 0.05 uM by SRB assay; conditions: read-out: Activity; outline: as §1
[40] = test system: MDA-MB-468; assay: Cytotoxicity against human MDA-MB-468 cells assessed as cell growth at 0.005 uM by SRB assay; conditions: read-out: Activity
[41] = test system: SK-MEL-2; assay: Cytotoxicity against human SK-MEL-2 cells assessed as cell growth at 50 uM by SRB assay; conditions: read-out: Activity
[42] = test system: SK-MEL-2; assay: Cytotoxicity against human SK-MEL-2 cells assessed as cell growth at 0.05 uM by SRB assay; conditions: read-out: Activity
[43] = test system: NCI-H460; assay: Cytotoxicity against human NCI-H460 cells by SRB assay; outline: as §2
[44] = test system: OVCAR-4; assay: Cytotoxicity against human OVCAR4 cells assessed as cell growth at 0.05 uM by SRB assay; conditions: read-out: Activity
[45] = test system: HCT-15; assay: Cytotoxicity against human HCT15 cells assessed as cell growth at 0.5 uM by SRB assay; conditions: read-out: Activity; outline: as §1
[46] = read-out: LC50 (the source's name)
[47] = read-out: pLC50 (the source's name) (converted)

COc1cc([C@@H]2c3cc4c(cc3[C@@H](NC(=O)CN3CCN(CCCCCCN5CCN(CC(=O)N[C@@H]6c7cc8c(cc7[C@@H](c7cc(OC)c(O)c(OC)c7)[C@H]7C(=O)OC[C@@H]76)OCO8)CC5)CC3)[C@H]3COC(=O)[C@H]23)OCO4)cc(OC)c1O
growth at 50 µM [1]: 10%
growth at 0.005 µM [2]: 90%
growth at 50 µM [3]: 2%
growth at 5 µM [4]: 85%
growth at 50 µM [5]: -28%
growth at 5 µM [6]: 11%
growth at 5 µM [7]: 44%
GI50 ([8]; read-out: GI50): 0.966 µM
CC50 [8, 46]: > 50 µM
TGI ([8]; read-out: TGI): 28 µM
GI50 ([8]; read-out: pGI50 (converted)): 0.977 µM
CC50 [8, 47]: > 50.1 µM
TGI ([8]; read-out: pTGI (converted)): 28.2 µM
growth at 0.005 µM [9]: 97%
growth at 50 µM [10]: 7%
growth at 5 µM [11]: 57%
growth at 0.05 µM [12]: 101%
growth at 0.005 µM [13]: 108%
growth at 5 µM [14]: 86%
growth at 5 µM [15]: 31%
GI50 ([16]; read-out: GI50): 5.74 µM
CC50 [16, 46]: > 50 µM
TGI ([16]; read-out: TGI): 35.2 µM
GI50 ([16]; read-out: pGI50 (converted)): 5.75 µM
CC50 [16, 47]: > 50.1 µM
TGI ([16]; read-out: pTGI (converted)): 35.5 µM
growth at 50 µM [17]: 13%
growth at 5 µM [18]: 29%
growth at 0.05 µM [19]: 97%
growth at 0.5 µM [20]: 61%
growth at 50 µM [21]: 2%
growth at 50 µM [22]: 10%
GI50 ([23]; read-out: GI50): 1.31 µM
CC50 [23, 46]: > 50 µM
TGI ([23]; read-out: TGI): > 50 µM
GI50 ([23]; read-out: pGI50 (converted)): 1.32 µM
CC50 [23, 47]: > 50.1 µM
TGI ([23]; read-out: pTGI (converted)): > 50.1 µM
growth at 5 µM [24]: 22%
growth at 0.005 µM [25]: 103%
growth at 0.005 µM [26]: 86%
growth at 50 µM [27]: 14%
growth at 0.5 µM [28]: 61%
growth at 0.5 µM [29]: 84%
GI50 ([30]; read-out: GI50): 1.55 µM
CC50 [30, 46]: > 50 µM
TGI ([30]; read-out: TGI): > 50 µM
GI50 ([30]; read-out: pGI50 (converted)): 1.55 µM
CC50 [30, 47]: > 50.1 µM
TGI ([30]; read-out: pTGI (converted)): > 50.1 µM
growth at 0.05 µM [31]: 64%
growth at 0.05 µM [32]: 104%
growth at 0.05 µM [33]: 103%
growth at 50 µM [34]: -10%
growth at 0.5 µM [35]: 80%
growth at 5 µM [36]: 15%
growth at 50 µM [37]: 17%
growth at 50 µM [38]: -31%
growth at 0.05 µM [39]: 98%
growth at 0.005 µM [40]: 91%
growth at 50 µM [41]: -15%
growth at 0.05 µM [42]: 100%
GI50 ([43]; read-out: GI50): 0.261 µM
CC50 [43, 46]: > 50 µM
TGI ([43]; read-out: TGI): 9.45 µM
GI50 ([43]; read-out: pGI50 (converted)): 0.263 µM
CC50 [43, 47]: > 50.1 µM
TGI ([43]; read-out: pTGI (converted)): 9.55 µM
growth at 0.05 µM [44]: 89%
growth at 0.5 µM [45]: 90%
